Assay outcomes as filed in PubChem.
Most compounds without a hit are left out; they make up all but 4.6% or so of the library.
M18AAP inhibitor: blocks P. falciparum M18 aspartyl aminopeptidase | recombinant PfM18AAP, H-Glu-NHMec fluorogenic cleavage | inhibition, % at 7.35 µM | actives 1.2% (n = 290,000) | AID 1822;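 active = inhibition above the campaign mean inhibition over all tested compounds plus 3 SD, cut at about 28% in these data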;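 note: 0% = plate median of test compound wells and 100% = 2 mM ZnCl2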
FAS-TE inh: blocks the thioesterase domain of human fatty acid synthase; P49327; inhibition, % at 15 µM; recombinant FAS-TE, OMFH fluorogenic substrate, fluorescence endpoint; actives 0.67% (n = 360,000);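 active = compounds whose normalised, plate-corrected inhibition of enzyme fluorescence in the single-dose primary screen is 50% or more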;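 note: 0% = DMSO with enzyme and 100% = substrate without enzyme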
Rtt109 HAT inh: inhibitors of Candida albicans Rtt109/Vps75 histone acetyltransferase. Q5AAJ8. purified Rtt109/Vps75, ThioGlo CoA-SH fluorescence, 4 h. inhibition, % at 34.9 µM. actives 0.16% (n = 330,000). AID 540336;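 active = inhibition of at least 50% in every replicate; inconclusive = best replicate reaches 50% inhibition but some replicates fall short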
UCH37 DUB inh: inhibitors of human deubiquitinating enzyme UCH37; Q9Y5K5; purified proteasome/UCH37, Ub-AMC cleavage fluorescence; inhibition, % (test concentration not listed); actives 0.33% (n = 330,000); AID 588478;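 active = mean inhibition over replicate wells above about 20%, limit read from the data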;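 note: 0% = compound-free wells with enzyme and 100% = wells lacking proteasome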
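Test system – human UCH37 enzyme supplied as purified proteasome complex · Incubation – 30 min preincubation with enzyme, 25 min cleavage at room temperature · Detection – AMC fluorescence from Ub-AMC cleavage, excitation 355 nm, emission 460 nm · Benchmarks – no-proteasome wells (full inhibition) and compound-free wells (no inhibition)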
ALR inh: blocks human ALR sulfhydryl oxidase activity; P55789; purified ALR, DTT oxidation, H2O2 HRP-luminol luminescence; inhibition, % (test concentration not listed); actives 3.8% (n = 290,000); AID 485317;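 active = mean replicate inhibition above about 79%, with every replicate also reaching it, limit read from the data; inconclusive = only one of the two criteria met; inactive = mean below limit and not every replicate reaching it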
HDAC3 inhib: human HDAC3 inhibition. actives 0.15% (n = 320,000). inhibition, % at 8.3 µM. recombinant HDAC3, fluorogenic peptide/trypsin coupled, fluorescence. O15379; in the data active = inhibition above about 26%, passing the limit was not always enough; inconclusive = no clear call, values can overlap the other calls
FAS-TE inh conf: confirmation of human fatty acid synthase thioesterase inhibitors | actives 45% (n = 2,300) | recombinant FAS-TE, OMFH fluorogenic substrate, fluorescence | inhibition, % at 15 µM | shares compounds with FAS-TE inh;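 active = compounds inhibiting the enzyme by at least 50% at 15 µM in any one of the replicates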;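 note: 0% = enzyme with DMSO only and 100% = wells lacking enzyme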
* marks the source's active call; other numbers are inactive results.

COc1ccc(-n2nnnc2C(c2ccccc2OC(F)(F)F)N2CCC(n3c(=O)[nH]c4ccccc43)CC2)cc1 (configuration not stated) was read as FAS-TE inh 60* and FAS-TE inh conf 2.
S=C(NCCc1ccccc1)N1Cc2cc(Br)ccc2-n2nncc2C1 was read as FAS-TE inh 62* and FAS-TE inh conf 25*.
`NP(=O)(Oc1ccccc1Cl)Oc1ccccc1Cl` gave M18AAP inhibitor -15, FAS-TE inh 75*, Rtt109 HAT inh 0, UCH37 DUB inh 0, ALR inh -11, HDAC3 inhib -3 and FAS-TE inh conf 85*.
For O=C(N/N=C/c1c(O)n(Cc2ccccc2)c(=O)[nH]c1=O)c1ccccc1O the results were M18AAP inhibitor 13, FAS-TE inh 29, Rtt109 HAT inh 19, UCH37 DUB inh -20, ALR inh 56 and HDAC3 inhib 7.
Cc1cccc(C)c1-n1nnnc1C(CCc1ccccc1)N1CCC(n2c(=O)[nH]c3ccccc32)CC1 (configuration not stated) was read as FAS-TE inh 54* and FAS-TE inh conf 12.
`CC(=NNP(=S)(c1ccccc1)c1ccccc1)c1ccc(O)cc1O` gave UCH37 DUB inh 5.
Screening O=C(O)C1CC2(Cl)C(Cl)=C(Cl)C1(Cl)C2(Cl)Cl (configuration not stated) returned FAS-TE inh -9 and UCH37 DUB inh 1.
`Cc1cccc(Cn2cc(C=O)c3ccccc32)c1` gave M18AAP inhibitor 9, FAS-TE inh 12, Rtt109 HAT inh -6, UCH37 DUB inh 1, ALR inh -5 and HDAC3 inhib 6.
Screening O=c1[nH]c2ccccc2n1C1CCN(C(CCc2ccccc2)c2nnnn2-c2ccc3c(c2)OCCO3)CC1 (configuration not stated) returned FAS-TE inh 89* and FAS-TE inh conf 17.
Screening O=C1C=CC(=O)C2C1C1(Cl)C(Cl)=C(Cl)C2(Cl)C1(Cl)Cl (configuration not stated) returned FAS-TE inh 60*, Rtt109 HAT inh -5, UCH37 DUB inh 4 and FAS-TE inh conf 57*.
`CC12CN3CCN(CC(C3)C1=NNC(N)=O)C2` gave UCH37 DUB inh 3.
`COc1cccc(C2/C(=C(/O)c3ccc4c(c3)OCO4)C(=O)C(=O)N2CCN2CCOCC2)c1` (configuration not stated) gave M18AAP inhibitor 16, FAS-TE inh -8, Rtt109 HAT inh -1, UCH37 DUB inh 12, ALR inh -1 and HDAC3 inhib 3.
CCOC(=O)[C@]12Cc3cc(C)ccc3[C@H]1N(CCC(=O)OC)C(=O)c1cc(OC)ccc12 was read as FAS-TE inh 25.
Screening CCCOc1ccccc1C1SCC(=O)Nc2c1c(=O)[nH]n2C(C)CCC (configuration not stated) returned M18AAP inhibitor -11, FAS-TE inh -2, Rtt109 HAT inh 2, UCH37 DUB inh -2, ALR inh 28 and HDAC3 inhib 3.
`O=c1[nH]c2ccccc2n1C1CCN(Cc2ccc(-c3nc4ccccc4nc3-c3ccccc3)cc2)CC1` gave FAS-TE inh 61* and FAS-TE inh conf 3.
Screening CCOC(=O)[C@]12Cc3cc(C)ccc3[C@H]1N(C(C)C)C(=O)c1ccccc12 returned FAS-TE inh 57* and FAS-TE inh conf 33.
For Cn1nc(N)c2c1N=P(N1CCOCC1)(N1CCOCC1)N=C2c1ccccc1 the results were M18AAP inhibitor -1, FAS-TE inh -9, Rtt109 HAT inh 5, UCH37 DUB inh 6, ALR inh 12 and HDAC3 inhib -2.
NC(=N[N+](=O)[O-])N1CCN(C(=O)c2ccc(Cl)cc2)CC1 was read as UCH37 DUB inh 2.
For COc1ccc(C(c2nnnn2-c2ccc(OC)cc2)N2CCC3(CC2)C(=O)NCN3c2ccccc2)cc1 (configuration not stated) the results were FAS-TE inh 52* and FAS-TE inh conf 24.
COc1ccc(CC2NCC(O)C2OC(C)=O)cc1 (configuration not stated) was read as FAS-TE inh -5 and Rtt109 HAT inh 18.
`C/C(=N\NP(=S)(c1ccccc1)c1ccccc1)c1ccc(O)cc1O` gave M18AAP inhibitor 11, FAS-TE inh 12, Rtt109 HAT inh 0, ALR inh -7 and HDAC3 inhib 11.
Screening COc1ccc(-n2nnnc2C(c2ccccc2OC(F)(F)F)N2CCC3(CC2)C(=O)NCN3c2ccccc2)cc1 (configuration not stated) returned FAS-TE inh 60* and FAS-TE inh conf 31.
`CN1CCc2nc(SCc3ccccc3Br)c(C#N)cc2C1` gave M18AAP inhibitor 2, FAS-TE inh 54*, Rtt109 HAT inh 3, UCH37 DUB inh -2, ALR inh inconclusive, HDAC3 inhib -4 and FAS-TE inh conf 45*.
CN1[C@H]2CC[C@@H]1C(C(=O)N1CCOCC1)=C(O)C2 was read as FAS-TE inh -13, Rtt109 HAT inh -11, UCH37 DUB inh -1, ALR inh -4 and HDAC3 inhib 1.
CCC(c1nnnn1Cc1ccccc1)N1CCC(n2c(=O)[nH]c3ccccc32)CC1 (configuration not stated) was read as FAS-TE inh 0.
O=c1[nH]c2ccccc2n1C1CCN(Cc2ccc(-c3nc4ccc(F)cc4nc3-c3ccccc3)cc2)CC1 was read as FAS-TE inh 63* and FAS-TE inh conf 10.
`CC(C)CC(C)N` (configuration not stated) gave FAS-TE inh -6, Rtt109 HAT inh 7, ALR inh -9 and HDAC3 inhib -10.
COc1ccc2nc(-c3ccc(CN4CCC(n5c(=O)[nH]c6ccccc65)CC4)cc3)c(-c3ccccc3)nc2c1 was read as FAS-TE inh 76* and FAS-TE inh conf 11.
Screening COc1cc(C=NNC(=O)CN2CC(c3ccccc3)CC2=O)ccc1OC(=O)N(C)C (configuration not stated) returned UCH37 DUB inh 4.
